SR-BI DiI inh: inhibitors of mouse SR-BI mediated HDL lipid uptake. Q61009. ldlA[mSR-BI] CHO cells, DiI-HDL uptake fluorescence, 3 h. inhibition, % at 12.5 µM. 0.96% of 320,000 active;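 active means mean replicate inhibition of at least 70% and a set share of replicates each scoring 70 or more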;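 further: 0% = median of neutral control wells and 100% = median of positive control wells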
Target sequence (Q61009 whole entry, looked up): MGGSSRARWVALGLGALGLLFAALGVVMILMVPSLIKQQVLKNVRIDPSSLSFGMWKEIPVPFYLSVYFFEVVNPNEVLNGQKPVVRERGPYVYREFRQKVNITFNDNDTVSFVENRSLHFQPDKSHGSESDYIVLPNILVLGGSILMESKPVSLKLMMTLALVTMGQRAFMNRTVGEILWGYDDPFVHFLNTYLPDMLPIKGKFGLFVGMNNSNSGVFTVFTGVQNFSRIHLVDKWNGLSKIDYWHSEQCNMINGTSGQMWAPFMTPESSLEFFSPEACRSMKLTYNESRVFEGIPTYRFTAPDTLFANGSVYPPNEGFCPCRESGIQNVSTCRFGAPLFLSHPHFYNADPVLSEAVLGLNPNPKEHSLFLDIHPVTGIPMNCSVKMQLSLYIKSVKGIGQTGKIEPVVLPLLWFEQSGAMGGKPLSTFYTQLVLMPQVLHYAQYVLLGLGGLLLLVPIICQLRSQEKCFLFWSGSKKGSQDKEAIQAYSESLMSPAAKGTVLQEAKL
SR-BI DiI-HDL act: enhances SR-BI lipid uptake from DiI-HDL; CHO ldlA[mSR-BI] cells, DiI-HDL uptake fluorescence, 3 h; 100 = double the neutral-control signal; activation, % at 12.5 µM; 0.096% of 320,000 active;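 active means mean replicate activation of at least 60% and every replicate at or above 60%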;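 further: 0% = median plate neutral-control signal and 100% = twice that signal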
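Test system: SR-BI-overexpressing, LDLR-lacking CHO cells; Also added: labelled HDL, 10 µg/mL; Measured by: bottom-read cell fluorescence after medium removal, ex 550/em 595 nm; Timing: 3 h uptake period with compound, 37 °C; Buffer or medium: F12, 0.5% BSA, 25 mM HEPES; Doses: single compound concentration, delivered by pin transfer.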
GAA850 FXN act: activators of GAA850 frataxin (FXN) promoter; activation, % at 6 µM; HEK293 lucGAA850 FXN promoter luciferase reporter, 24 h; percent of 10 µM SAHA response; 0.56% of 360,000 active;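 active means activation above the average of all compounds screened plus 3 SD, cutoff fixed separately per campaign, cut at about 7.5% in these data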;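 further: 0% = DMSO wells and 100% = 10 µM SAHA wells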
GASC-1 inh: human JMJD2C demethylase inhibition; Q9H3R0; GST-JMJD2C(1-420) H3K9me3 demethylation, DELFIA europium; inhibition, % at 2.35 µM; 0.069% of 330,000 active; AID 2099;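 active means more than half of a compound's replicate wells show inhibition beyond 50%, single wells judged on their own value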;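 further: signal counts dimethyl H3K9 product captured on neutravidin plate; 0% = median of DMSO wells and 100% = 0.3 times that DMSO median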
AHR act: human AHR activation | activation, % at 5 µM | AID 2796 | P35869 | 2.5% of 320,000 active | AHR-responsive luciferase reporter cells, luminescence; in the data active means activation above about 47%;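 further: 0% = vehicle wells and 100% = reference agonist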
GAA30 FXN cntr: GAA30 FXN promoter activation counter-screen. shares compounds with GAA850 FXN act. HEK293 lucGAA30 FXN promoter luciferase, 24 h; DMSO = 0%, 5 µM ipriflavone = 100%. activation, % at 6 µM. 66% of 1,900 active. AID 588350;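 active means mean activation above the mean of solvent-only control wells plus 3 SD, cut at about 22% in these data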;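 further: counterscreen of GAA850 promoter hits where activity marks nonselective or luminescence artifacts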
GAA850 confirm: GAA850 FXN promoter activation confirmation. 86% of 1,900 active. shares compounds with GAA850 FXN act. activation, % at 6 µM. HEK293 lucGAA850 FXN promoter luciferase reporter, 24 h; 100% = activation by SAHA. AID 588351;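 active means mean activation above a set limit taken from the primary screen, cut at about 8% in these data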;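 further: 0% = DMSO wells and 100% = 10 µM SAHA wells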
Active calls of the source: *; · = no result given. Compounds with a hit are over-represented: about 3.7% of the library has one in this group of screens.

SMILES	SR-BI DiI inh	SR-BI DiI-HDL act	GAA850 FXN act	GASC-1 inh	AHR act	GAA30 FXN cntr	GAA850 confirm
COCC(=O)NCCc1nc2ccccc2[nH]1	-37	37	16*	-10	1	22*	7.9*
Cn1ncc([N+](=O)[O-])c1C(=O)N1CCCCCC1	-18	18	1	3	·	·	·
Cc1sc(N)nc1-c1ccc(Oc2ccccc2)cc1	3	-3	8.8*	-11	4	63*	25*
COc1cc2c(cc1NC(=O)CN(C)Cc1ccc(OC)c(OC)c1)oc1ccccc12	53	-53	-4	-1	34	·	·
CSC1=C(C#N)C(c2ccccc2C)C(C#N)=C(N)N1 (stereo not given)	-2	2	11*	·	1	25*	15*
CC[C@]1(C(=O)OC)[C@H]2C(=O)N(Cc3ccccc3)C(=O)[C@H]2[C@H]2CN=C(SCc3ccc(C)cc3)N21	-19	19	13*	·	·	34*	14*
CC[C@]1(C(=O)OC)[C@H]2C(=O)N(Cc3ccccc3)C(=O)[C@H]2[C@H]2CN=C(SCC3CC3)N21	3	-3	17*	·	·	30*	18*
COc1ccc(-c2csc(-c3cccnc3)n2)cc1C	54	-41	9.5*	1	8	88*	32*
CCOc1nc2ccccc2cc1C=O	·	·	0	·	1	·	·
COC(=O)c1ccc(CSc2nc3ccccc3c(=O)n2Cc2ccco2)o1	-10	10	5	-1	1	·	·
CCOC(=O)C1CCCN(C(=O)c2cc(-c3ccncc3)nc3ccccc23)C1 (stereo not given)	-17	17	1	2	6	·	·
CCCCOc1ccc(Nc2nc(C)cc(C)c2C#N)cc1	31	-31	1	-15	42	·	·
CCc1ccc2oc(-c3ccc(OC)cc3)cc(=Nc3cccc(C(=O)O)c3)c2c1	2	-2	3	-22	-12	·	·
CC1CCN(CC(CS(=O)(=O)c2ccc([N+](=O)[O-])cc2)N2CCC(C)CC2)CC1 (stereo not given)	-12	12	9.7*	8	-2	61*	16*
Cc1cc(C)nc(SCc2csc(-c3ccccc3)n2)n1	15	-15	7.9*	-4	-2	115*	40*
COc1c(F)c(F)c(C(=O)Nc2ccccc2N2CCN(C(=O)C(C)C)CC2)c(F)c1F	55	-55	11*	5	45	8	3
C=CCNc1nc(Nc2ccccc2F)nc(OCC)n1	10	-10	9.4*	-3	38	80*	36*
Cc1ccnc(NC(=O)c2cc3cc(F)ccc3s2)c1	19	-19	4	9	13	·	·
O=S(=O)(c1cccc(-c2n[nH]c(=S)n2-c2ccc(OC(F)(F)F)cc2)c1)N1CCOCC1	1	-1	-2	-5	2	·	·
CC(C(=O)Nc1ccccc1Sc1ccccc1)N(c1ccccc1)S(C)(=O)=O (stereo not given)	-2	2	0	-10	4	·	·
Cc1ccc(C(=O)NC(=S)Nc2cccnc2Cl)cc1	·	·	4	1	-2	·	·
CC1CCN(CCC(=O)Nc2nccs2)CC1	-13	13	0	16	4	·	·
Oc1ccc(N=C/C=C/c2ccc(Br)cc2)cc1-c1nc2ccccc2s1	·	·	·	12	17	·	·
C=CCn1c2ccccc2c(=O)c2cc(C#CC[C@@H](C)O)ccc21	57	-57	11*	-2	41	127*	44*
COCCOCCn1c(/C=C/c2ccccc2)nc2ccccc21	15	-15	4	-13	8	·	·
COc1ccc(C(=O)/C=C/C(=O)N(CC(=O)NC2CCCCC2)Cc2ccccc2)c(O)c1	-5	5	7.6*	-3	·	-88	-23
CCN1C(=O)/C(=C\C=C2/C=CC=CN2CC)SC1=S	-21	21	3	2	16	·	·
CS(=O)(=O)c1nc(-c2ccccc2)cc(C(F)(F)F)n1	-20	·	25*	-37	-7	-82	-27
CCOC(=O)c1sc(=NC(=O)c2ccccc2Br)n(C)c1C	36	-36	11*	-1	3	106*	29*

Source: PubChem BioAssay (several laboratories)
